Measured values from the M2OR odorant receptor database.

Columns and labels:
Settings in all cases: stereoisomer not certain
OR51L1 (Homo sapiens) = molecular target: T1, OR51L1 (Homo sapiens) (UniProt Q8NGJ5)
T1 sequence (whole entry): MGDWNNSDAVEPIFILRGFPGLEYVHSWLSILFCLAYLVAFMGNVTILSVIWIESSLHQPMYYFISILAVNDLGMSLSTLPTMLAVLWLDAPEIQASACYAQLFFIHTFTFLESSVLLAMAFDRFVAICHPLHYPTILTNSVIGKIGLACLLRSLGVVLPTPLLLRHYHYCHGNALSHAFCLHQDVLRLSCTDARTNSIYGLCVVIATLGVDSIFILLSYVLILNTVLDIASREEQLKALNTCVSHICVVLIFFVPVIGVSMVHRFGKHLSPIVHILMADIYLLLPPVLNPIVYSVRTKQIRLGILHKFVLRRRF
Summary of the method: (§1)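 Each receptor–molecule pair is labelled responsive or non-responsive (inactive) according to whether the original authors judged the measured signal statistically different from baseline. The data were taken from the main text and supplementary material of published papers and checked for typos and inconsistencies. Assay methods differed by source, with transient luciferase assays in mammalian cell lines being common.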

OR51I2 (Homo sapiens) = molecular target: T2, OR51I2 (Homo sapiens) (UniProt Q9H344)
T2 sequence (whole entry): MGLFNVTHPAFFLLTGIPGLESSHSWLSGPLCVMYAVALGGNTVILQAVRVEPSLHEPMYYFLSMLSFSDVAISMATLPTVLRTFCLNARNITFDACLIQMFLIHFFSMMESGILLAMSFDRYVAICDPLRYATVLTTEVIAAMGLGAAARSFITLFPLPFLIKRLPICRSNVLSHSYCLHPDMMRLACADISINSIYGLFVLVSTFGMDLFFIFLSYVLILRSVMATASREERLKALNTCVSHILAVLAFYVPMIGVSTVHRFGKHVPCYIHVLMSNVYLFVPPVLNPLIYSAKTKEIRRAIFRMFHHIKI
Summary of the method: as §1

OR51J1 (Homo sapiens) = molecular target: T3, OR51J1 (Homo sapiens) (UniProt Q9H342)
T3 sequence (whole entry): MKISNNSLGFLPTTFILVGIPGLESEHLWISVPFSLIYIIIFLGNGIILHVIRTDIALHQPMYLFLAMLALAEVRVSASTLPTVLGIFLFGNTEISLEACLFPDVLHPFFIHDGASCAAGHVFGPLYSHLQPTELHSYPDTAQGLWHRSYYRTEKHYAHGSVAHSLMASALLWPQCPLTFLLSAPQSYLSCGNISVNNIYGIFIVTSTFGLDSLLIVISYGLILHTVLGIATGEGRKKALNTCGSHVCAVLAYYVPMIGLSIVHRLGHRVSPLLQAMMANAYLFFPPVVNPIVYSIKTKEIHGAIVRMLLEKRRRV
Summary of the method: as §1

OR51M1 (Homo sapiens) = molecular target: T4, OR51M1 (Homo sapiens) (UniProt Q9H341)
T4 sequence (whole entry): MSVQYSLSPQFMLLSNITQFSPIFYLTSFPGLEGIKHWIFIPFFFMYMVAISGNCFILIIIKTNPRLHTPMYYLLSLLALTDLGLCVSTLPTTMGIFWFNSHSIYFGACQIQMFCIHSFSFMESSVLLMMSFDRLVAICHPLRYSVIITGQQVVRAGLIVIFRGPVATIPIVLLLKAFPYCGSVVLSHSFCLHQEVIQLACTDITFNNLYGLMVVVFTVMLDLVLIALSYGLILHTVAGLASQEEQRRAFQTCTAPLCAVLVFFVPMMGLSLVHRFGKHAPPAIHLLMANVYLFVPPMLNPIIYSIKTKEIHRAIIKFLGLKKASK
Summary of the method: as §1

OR51Q1 (Homo sapiens) = molecular target: T5, OR51Q1 (Homo sapiens) (UniProt Q8NH59)
T5 sequence (whole entry): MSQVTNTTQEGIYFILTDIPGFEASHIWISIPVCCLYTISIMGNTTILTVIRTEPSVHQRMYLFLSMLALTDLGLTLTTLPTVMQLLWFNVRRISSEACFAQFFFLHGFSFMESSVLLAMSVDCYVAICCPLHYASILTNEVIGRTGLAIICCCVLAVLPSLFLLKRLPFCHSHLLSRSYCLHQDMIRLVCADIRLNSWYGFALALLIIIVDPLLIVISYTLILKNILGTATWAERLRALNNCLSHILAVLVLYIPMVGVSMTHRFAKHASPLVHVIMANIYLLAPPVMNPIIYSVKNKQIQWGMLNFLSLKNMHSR
Summary of the method: as §1

OR51S1 (Homo sapiens) = molecular target: T6, OR51S1 (Homo sapiens) (UniProt Q8NGJ8)
T6 sequence (whole entry): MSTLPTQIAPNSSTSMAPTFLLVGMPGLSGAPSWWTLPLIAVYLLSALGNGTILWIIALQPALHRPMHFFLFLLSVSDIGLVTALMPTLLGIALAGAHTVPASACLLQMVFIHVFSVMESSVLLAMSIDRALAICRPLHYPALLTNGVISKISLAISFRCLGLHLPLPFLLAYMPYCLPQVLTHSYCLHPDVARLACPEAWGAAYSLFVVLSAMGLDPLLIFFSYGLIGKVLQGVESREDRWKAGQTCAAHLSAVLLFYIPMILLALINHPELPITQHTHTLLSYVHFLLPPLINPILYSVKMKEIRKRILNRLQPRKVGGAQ
Summary of the method: as §1

OR51V1 (Homo sapiens) = molecular target: T7, OR51V1 (Homo sapiens) (UniProt Q9H2C8)
T7 sequence (whole entry): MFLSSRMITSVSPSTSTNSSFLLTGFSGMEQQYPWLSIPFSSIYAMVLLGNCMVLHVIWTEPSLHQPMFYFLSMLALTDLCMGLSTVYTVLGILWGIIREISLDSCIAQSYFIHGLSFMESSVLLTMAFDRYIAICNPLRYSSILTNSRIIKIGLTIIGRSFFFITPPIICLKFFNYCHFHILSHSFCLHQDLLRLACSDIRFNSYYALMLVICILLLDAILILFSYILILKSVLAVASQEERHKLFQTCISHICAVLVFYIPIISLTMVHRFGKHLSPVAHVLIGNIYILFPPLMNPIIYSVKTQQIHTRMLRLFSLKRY
Summary of the method: as §1

OR52A1 (Homo sapiens) = molecular target: T8, OR52A1 (Homo sapiens) (UniProt Q9UKL2)
T8 sequence (whole entry): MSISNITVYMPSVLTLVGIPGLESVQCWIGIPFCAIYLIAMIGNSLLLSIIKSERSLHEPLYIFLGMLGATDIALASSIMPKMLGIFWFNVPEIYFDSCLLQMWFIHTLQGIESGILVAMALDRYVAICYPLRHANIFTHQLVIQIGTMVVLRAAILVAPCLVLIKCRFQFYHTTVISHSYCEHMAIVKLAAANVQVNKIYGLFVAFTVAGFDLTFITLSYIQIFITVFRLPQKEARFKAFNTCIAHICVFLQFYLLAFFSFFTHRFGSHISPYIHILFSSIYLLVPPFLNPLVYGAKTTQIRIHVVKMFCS
Summary of the method: as §1

OR52A5 (Homo sapiens) = molecular target: T9, OR52A5 (Homo sapiens) (UniProt Q9H2C5)
T9 sequence (whole entry): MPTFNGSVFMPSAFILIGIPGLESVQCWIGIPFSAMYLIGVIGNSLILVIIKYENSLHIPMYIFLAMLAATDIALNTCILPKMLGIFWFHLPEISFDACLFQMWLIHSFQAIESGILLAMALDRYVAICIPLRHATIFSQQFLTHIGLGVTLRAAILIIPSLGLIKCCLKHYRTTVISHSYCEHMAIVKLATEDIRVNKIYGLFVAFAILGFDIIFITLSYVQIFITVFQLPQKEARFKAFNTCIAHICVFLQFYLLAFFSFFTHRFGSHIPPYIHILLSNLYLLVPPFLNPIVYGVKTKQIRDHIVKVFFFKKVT
Summary of the method: as §1

OR52B2 (Homo sapiens) = molecular target: T10, OR52B2 (Homo sapiens) (UniProt Q96RD2)
T10 sequence (whole entry): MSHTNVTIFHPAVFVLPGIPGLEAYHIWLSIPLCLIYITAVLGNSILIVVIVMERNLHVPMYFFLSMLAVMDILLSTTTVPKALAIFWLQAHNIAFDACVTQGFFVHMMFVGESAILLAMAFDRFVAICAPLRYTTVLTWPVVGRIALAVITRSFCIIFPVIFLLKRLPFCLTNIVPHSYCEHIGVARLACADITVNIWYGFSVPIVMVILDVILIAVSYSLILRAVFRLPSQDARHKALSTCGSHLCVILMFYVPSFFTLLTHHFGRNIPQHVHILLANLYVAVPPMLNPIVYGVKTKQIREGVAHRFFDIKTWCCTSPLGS
Summary of the method: as §1

OR52B4 (Homo sapiens) = molecular target: T11, OR52B4 (Homo sapiens) (UniProt Q8NGK2)
T11 sequence (whole entry): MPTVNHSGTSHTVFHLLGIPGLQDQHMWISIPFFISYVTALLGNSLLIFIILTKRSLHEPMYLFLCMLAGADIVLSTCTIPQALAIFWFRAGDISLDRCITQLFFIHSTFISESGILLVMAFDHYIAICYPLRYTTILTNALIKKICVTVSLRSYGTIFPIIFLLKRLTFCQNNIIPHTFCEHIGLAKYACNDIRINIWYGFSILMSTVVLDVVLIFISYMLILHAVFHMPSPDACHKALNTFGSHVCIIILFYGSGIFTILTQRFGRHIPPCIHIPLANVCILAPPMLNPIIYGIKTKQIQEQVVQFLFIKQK
Summary of the method: as §1

OR52B6 (Homo sapiens) = molecular target: T12, OR52B6 (Homo sapiens) (UniProt Q8NGF0)
T12 sequence (whole entry): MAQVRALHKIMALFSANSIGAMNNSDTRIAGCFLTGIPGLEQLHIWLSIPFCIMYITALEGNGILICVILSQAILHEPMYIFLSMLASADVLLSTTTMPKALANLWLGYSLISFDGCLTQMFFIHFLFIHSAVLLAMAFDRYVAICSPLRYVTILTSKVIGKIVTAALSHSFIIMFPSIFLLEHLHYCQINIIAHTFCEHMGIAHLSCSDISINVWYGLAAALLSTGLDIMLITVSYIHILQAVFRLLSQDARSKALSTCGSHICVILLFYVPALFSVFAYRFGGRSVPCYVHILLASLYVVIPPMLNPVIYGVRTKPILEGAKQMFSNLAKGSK
Summary of the method: as §1

OR52D1 (Homo sapiens) = molecular target: T13, OR52D1 (Homo sapiens) (UniProt Q9H346)
T13 sequence (whole entry): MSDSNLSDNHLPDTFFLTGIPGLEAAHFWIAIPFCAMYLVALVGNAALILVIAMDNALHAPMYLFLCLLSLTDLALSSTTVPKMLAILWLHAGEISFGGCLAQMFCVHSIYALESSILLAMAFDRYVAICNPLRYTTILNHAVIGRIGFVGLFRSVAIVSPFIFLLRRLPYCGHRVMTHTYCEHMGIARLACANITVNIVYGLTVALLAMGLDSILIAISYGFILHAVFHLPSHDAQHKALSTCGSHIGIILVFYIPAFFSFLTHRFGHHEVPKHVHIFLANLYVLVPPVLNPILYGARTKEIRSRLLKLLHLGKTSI
Summary of the method: as §1

OR52E1 (Homo sapiens) = OR52E1 (Homo sapiens) (UniProt Q8NGJ3)
OR52E1 (Homo sapiens), sequence (Q8NGJ3 whole entry): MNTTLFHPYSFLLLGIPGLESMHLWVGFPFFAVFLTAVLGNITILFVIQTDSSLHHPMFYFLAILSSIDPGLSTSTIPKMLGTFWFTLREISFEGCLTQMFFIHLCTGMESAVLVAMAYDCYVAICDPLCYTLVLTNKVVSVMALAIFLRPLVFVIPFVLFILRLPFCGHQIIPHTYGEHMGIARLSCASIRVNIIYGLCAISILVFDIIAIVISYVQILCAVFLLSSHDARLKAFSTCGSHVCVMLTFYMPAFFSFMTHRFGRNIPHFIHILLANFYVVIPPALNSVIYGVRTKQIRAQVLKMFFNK
Summary of the method: as §1

OR52E2 (Homo sapiens) = OR52E2 (Homo sapiens) (UniProt Q8NGJ4)
OR52E2 (Homo sapiens), sequence (Q8NGJ4 whole entry): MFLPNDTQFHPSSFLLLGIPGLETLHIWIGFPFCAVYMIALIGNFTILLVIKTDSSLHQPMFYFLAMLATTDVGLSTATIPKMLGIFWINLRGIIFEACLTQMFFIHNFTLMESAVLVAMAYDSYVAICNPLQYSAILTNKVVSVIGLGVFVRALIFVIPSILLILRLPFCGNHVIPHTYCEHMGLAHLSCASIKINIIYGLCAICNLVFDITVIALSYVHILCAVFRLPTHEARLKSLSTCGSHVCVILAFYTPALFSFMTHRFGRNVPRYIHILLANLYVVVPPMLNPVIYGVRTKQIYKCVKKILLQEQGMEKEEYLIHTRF
Summary of the method: as §1

OR52E4 (Homo sapiens) = OR52E4 (Homo sapiens) (UniProt Q8NGH9)
OR52E4 (Homo sapiens), sequence (Q8NGH9 whole entry): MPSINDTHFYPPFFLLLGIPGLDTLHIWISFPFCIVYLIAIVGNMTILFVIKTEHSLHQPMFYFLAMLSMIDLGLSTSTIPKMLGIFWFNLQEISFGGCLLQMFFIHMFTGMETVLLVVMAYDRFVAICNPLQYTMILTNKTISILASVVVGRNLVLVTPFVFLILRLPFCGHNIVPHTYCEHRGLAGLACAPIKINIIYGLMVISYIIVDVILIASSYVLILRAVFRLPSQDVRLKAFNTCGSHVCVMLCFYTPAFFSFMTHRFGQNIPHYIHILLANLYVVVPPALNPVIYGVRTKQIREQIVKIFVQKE
Summary of the method: as §1

OR52E6 (Homo sapiens) = OR52E6 (Homo sapiens) (UniProt Q96RD3)
OR52E6 (Homo sapiens), sequence (Q96RD3 whole entry): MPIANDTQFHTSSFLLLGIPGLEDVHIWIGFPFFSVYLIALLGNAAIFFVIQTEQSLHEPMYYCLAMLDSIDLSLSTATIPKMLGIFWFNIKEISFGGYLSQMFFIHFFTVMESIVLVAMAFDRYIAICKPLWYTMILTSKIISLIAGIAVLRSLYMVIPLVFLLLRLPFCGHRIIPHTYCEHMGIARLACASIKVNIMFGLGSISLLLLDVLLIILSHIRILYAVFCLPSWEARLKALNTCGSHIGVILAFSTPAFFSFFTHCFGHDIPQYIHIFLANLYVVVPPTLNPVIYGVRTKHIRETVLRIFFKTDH
Summary of the method: as §1

Measured: odorant receptor agonist call;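 further: active if original authors judged signal statistically different from baseline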

CCCC(C)=O
inactive: OR51L1 (Homo sapiens)

CCC1OC(=O)C(O)=C1C (stereo not drawn)
inactive: all assays above

CC1=NC(C)C(C)S1 (stereo not drawn)
inactive: all assays above

CCCCCCCCCS
inactive: OR51L1 (Homo sapiens)

C=CCOC(=O)CCCCCC
inactive: OR51L1 (Homo sapiens)

O=C1Cc2ccccc2O1
inactive: OR51L1 (Homo sapiens)
